# In ChEMBL document CHEMBL1125497, “Synthesis and anticonvulsant activity of enaminones” (J Med Chem, 1992):
# What was measured:
# [1] = Antiepileptic activity in male CF1 mice 30 min after administration measured in neurological toxicity (Tox) test at a dose of 100 mg/kg (no. of animals treated /protected); activity value is 0/8; type: functional, Mus musculus
# [2] = Antiepileptic activity in male CF1 mice 30 min after administration measured in maximum electroshock seizure(MES) test at a dose of 100 mg/kg (no. of animals treated /protected); activity value is 2/3; type: functional, Mus musculus
# [3] = Antiepileptic activity in male CF1 mice 4 hr after administration measured in neurological toxicity (Tox) test at a dose of 100 mg/kg (no. of animals treated /protected); activity value is 0/4; type: functional, Mus musculus
# [4] = Antiepileptic activity in male CF1 mice 4 hr after administration measured in maximum electroshock seizure(MES) test at a dose of 100 mg/kg (no. of animals treated /protected); activity value is 0/3; type: functional, Mus musculus
# [5] = Antiepileptic activity in male CF1 mice 30 min after administration measured in subcutaneous pentylenetetrazole (scMet) test at a dose of 100 mg/kg (no. of animals treated /protected); activity value is 0/1; type: functional, Mus musculus
# [6] = Antiepileptic activity in male CF1 mice 4 hr after administration measured in subcutaneous pentylenetetrazole (scMet) test at a dose of 100 mg/kg; activity value is 0/1; type: functional, Mus musculus
# [7] = Dose at which anticonvulsant activity was observed in mice; type: functional, Mus musculus
# [8] = Antiepileptic activity in male CF1 mice 4 hr after administration measured in subcutaneous pentylenetetrazole (scMet) test at a dose of 100 mg/kg (no. of animals treated /protected); activity value is 0/1; type: functional, Mus musculus
# [9] = Antiepileptic activity in male CF1 mice 4 hr after administration measured in maximum electroshock seizure(MES) test at a dose of 300 mg/kg (no. of animals treated /protected); activity value is 0/1; type: functional, Mus musculus
# [10] = Antiepileptic activity in male CF1 mice 30 min after administration measured in subcutaneous pentylenetetrazole (scMet) test at a dose of 300 mg/kg (no. of animals treated /protected); activity value is 0/1; type: functional, Mus musculus
# [11] = Antiepileptic activity in male CF1 mice 30 min after administration measured in maximum electroshock seizure(MES) test at a dose of 300 mg/kg (no. of animals treated /protected); activity value is 1/1; type: functional, Mus musculus
# [12] = Antiepileptic activity in male CF1 mice 4 hr after administration measured in neurological toxicity (Tox) test at a dose of 300 mg/kg (no. of animals treated /protected); activity value is 0/2; type: functional, Mus musculus
# [13] = Antiepileptic activity in male CF1 mice 30 min after administration measured in maximum electroshock seizure(MES) test at a dose of 100 mg/kg (no. of animals treated /protected); activity value is 1/3; type: functional, Mus musculus
# [14] = Antiepileptic activity in male CF1 mice 30 min after administration measured in neurological toxicity (Tox) test at a dose of 300 mg/kg (no. of animals treated /protected); activity value is 0/4; type: functional, Mus musculus
# [15] = Antiepileptic activity in male CF1 mice 4 hr after administration measured in subcutaneous pentylenetetrazole (scMet) test at a dose of 300 mg/kg (no. of animals treated /protected); activity value is 0/1; type: functional, Mus musculus
# [16] = Dose producing neurotoxic effects in 50% of the CF1 mice after intraperitoneal administration.; type: functional; conditions: Mus musculus, ip; read-out: ED50 (the source's name)
# Outline: (§1)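 Phase II quantification in CF1 male mice (ca. 24–34 g), dosing ip or po in 0.5% methylcellulose suspension. ED50 is protection from tonic hind limb extension in MES. TD50 is rotorod neurotoxicity. Both were read at time of peak effect and derived by Litchfield–Wilcoxon with 95% confidence limits.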
# [17] = Time of peak anticonvulsant effect in CF1 mice; type: functional, Mus musculus
# Outline: (§2)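 Male CF1 mice (ca. 24–34 g), compound in 0.5% methylcellulose suspension given ip or po; time (h) at which MES protection (against tonic hind limb extension) peaked was recorded and used for ED50 determination.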
# [18] = Anticonvulsant activity administered intraperitoneally in CF1 mice is the ability to protect the mice from MES(maximal electroshock seizure).; type: functional; conditions: Mus musculus, ip
# [19] = Oral dose producing neurotoxic effects in 50% of rats; type: ADME, organism-based; conditions: rat, in vivo
# Outline: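 Phase VI screen in male Sprague-Dawley rats dosed orally. MES protection and rotorod toxicity were scored as animals responding over animals tested at 0.25, 0.5, 1, 2 and 4 h.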
# [20] = Time of peak neurotoxic effect in CF1 mice; type: ADME; conditions: mouse, in vivo
# Outline: (§3)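 Male CF1 mice (ca. 24–34 g), compound ip in 0.5% methylcellulose suspension; neurological deficit assessed by rotorod test, time (h) of peak neurotoxic effect recorded for TD50 determination.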
# [21] = Protective index was measured as TD50/ED50; type: ADME; conditions: read-out: PI
# [22] = Antiepileptic activity in male CF1 mice 30 min after administration measured in maximum electroshock seizure(MES) test at a dose of 300 mg/kg (no. of animals treated /protected); activity value is 0/1; type: functional, Mus musculus
# [23] = Antiepileptic activity in male CF1 mice 4 hr after administration measured in maximum electroshock seizure(MES) test at a dose of 300 mg/kg (no. of animals treated /protected); activity value is 1/1; type: functional, Mus musculus
# [24] = Antiepileptic activity in male CF1 mice 4 hr after administration measured in subcutaneous pentylenetetrazole (scMet) test at a dose of 300 mg/kg; activity value is 0/1; type: functional, Mus musculus
# Rattus norvegicus [25] = assay: Intraperitoneal dose (0 mg/Kg) reducing rat corneal kindling 0.5 hr after administration.; type: functional
# Outline: (§4)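 Sprague-Dawley rats (85–95 g initial weight) kindled by corneal stimulation (4 s, 8 mA) twice daily for 5 to 6 days, then once daily until 10 consecutive stage 5 seizures. Butacaine sulfate 1% applied to the cornea as a topical anaesthetic. After a vehicle shock and a 2-day shock-free period, drug given ip, then a single shock at the time of peak effect. Scored on the modified Racine scale (0–5).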
# [26] = Dose showing neurotoxicity in 50% of the at the time of peak neurotoxic effect in CF1 MICE after ip administration.; type: toxicity, organism-based; conditions: CF1, mouse, in vivo
# Outline: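 CF1 male mice (ca. 24–34 g), dosed ip in 0.5% methylcellulose suspension. Neurotoxicity measured by the rotorod test at the time of peak neurotoxic effect. TD50 and confidence limits by the Litchfield-Wilcoxon method.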
# Rattus norvegicus [27] = assay: Average seizure score for the rat cornea 0.5 hr after intraperitoneal administration of 0 mg/Kg of compound; type: functional; outline: as §4
# [28] = Dose protecting 50% of the mice from tonic hind limb extension at the time of […] after ip administration.; type: functional; conditions: Mus musculus, Hindlimb; outline: as §1
# [29] = Dose elevating electroshock induced seizure by 20% in CF1 mice after ip administration.; type: functional, Mus musculus
# Outline: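 In CF1 male mice (ca. 24–34 g), compound was given ip in 0.5% methylcellulose. The current giving hind limb extension in 50% of mice was found by the up-and-down method, with 15–25 mice per group and a vehicle control group run with each experimental group. At least three doses were tested. The dose raising threshold current by 20% was taken from a plot of dose against % threshold increase.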
# [30] = Time of peak anticonvulsant effect in CF1 MICE after ip administration.; type: functional, Mus musculus; outline: as §2
# Rattus norvegicus [31] = assay: Average seizure score for the rat cornea 0.5 hr after intraperitoneal administration of 30 mg/Kg of compound; type: functional; outline: as §4
# Rattus norvegicus [32] = assay: Average seizure score for the rat cornea 0.5 hr after intraperitoneal administration of 20 mg/Kg of compound; type: functional; outline: as §4
# Rattus norvegicus [33] = assay: Intraperitoneal dose (15 mg/Kg) reducing rat corneal kindling 0.5 hr after administration.; type: functional; outline: as §4
# [34] = Time of peak neurotoxic effect in CF1 MICE after ip administration.; type: ADME, organism-based; conditions: mouse, in vivo; outline: as §3
# Rattus norvegicus [35] = assay: Average seizure score for the rat cornea 0.5 hr after intraperitoneal administration of 15 mg/Kg of compound; type: functional; outline: as §4
# Rattus norvegicus [36] = assay: Intraperitoneal dose (20 mg/Kg) reducing rat corneal kindling 0.5 hr after administration.; type: functional; outline: as §4
# Rattus norvegicus [37] = assay: Intraperitoneal dose (25 mg/Kg) reducing rat corneal kindling 0.5 hr after administration.; type: functional; outline: as §4
# Rattus norvegicus [38] = assay: Intraperitoneal dose (30 mg/Kg) reducing rat corneal kindling 0.5 hr after administration.; type: functional; outline: as §4
SMILES,Activity [1],Activity [2],Activity [3],Activity [4],Activity [5],Dose [7],Activity [8],Activity [9],Activity [10],Activity [11],Activity [12],Activity [14],Activity [15],TPE [17],ED50 [18] [mg/kg],TPE [20],further results
CCc1ccc(NC2=CC(=O)C(C(=O)OC)C(C)C2)cc1 (stereo not drawn),0,2,0,0,0,<=100 mg kg-1,–,–,–,–,–,–,–,–,–,–,Activity [6]: 0
COC(=O)C1C(=O)C=C(Nc2cc(OC)ccc2OC)CC1C (stereo not drawn),0,–,0,0,0,<=100 mg kg-1,0,0,0,1,0,0,0,–,–,–,Activity [13]: 1
CC1(C)CC(O)=C/C(=N\c2ccccc2)C1,0,2,0,0,0,<=100 mg kg-1,0,0,0,1,0,0,0,0.5,109,0.5,TD50 [16]: 233 mg/kg; TD50 [19]: > 250 mg/kg; selectivity ratio [21]: 2.1
COC(=O)C1C(=O)C=C(NNc2ccccc2)CC1C (stereo not drawn),–,–,–,–,–,>100 mg/kg,–,–,0,–,0,0,–,–,–,–,Activity [22]: 0; Activity [23]: 1; Activity [24]: 0
NC(=O)N1c2ccccc2C=Cc2ccccc21 [CARBAMAZEPINE],–,–,–,–,–,–,–,–,–,–,–,–,–,0.25,8.8,0.25,–
CCC1(c2ccccc2)C(=O)NC(=O)NC1=O [PHENOBARBITAL],–,–,–,–,–,–,–,–,–,–,–,–,–,–,–,–,Reduction (Rattus norvegicus [25]): 0%; TD50 [26]: 92 mg/kg; Average seizure score (Rattus norvegicus [27]): 5; ED50 [28]: 18 mg/kg; Dose [29]: 3 mg/kg; TPE [30]: 1; Average seizure score (Rattus norvegicus [31]): 1.3; Average seizure score (Rattus norvegicus [32]): 1.7; Reduction (Rattus norvegicus [33]): 47%; TPE [34]: 1; Average seizure score (Rattus norvegicus [35]): 2.7; Reduction (Rattus norvegicus [36]): 68%; Reduction (Rattus norvegicus [37]): 70%; Reduction (Rattus norvegicus [38]): 74%
